A selection: hits, their analogues and other compounds. The true share with any hit is near 7.2%.
tolC growth inh = growth inhibitors of E. coli tolC mutant, primary screen, strain BW25113 ΔtolC::kan, 384-well; OD615; AID 573, 2007; growth inhibition, % at 10 µM (by protocol); 65,000 tested, 2.2% active;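 active = growth inhibition at or above a cutoff equal to the mean over every tested compound plus 3 SD, cut at about 60% in these data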;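 also: growth measured after 20 h incubation at 37 °C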
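Signal: optical density read at 615 nm; Assay system: E. coli ΔtolC::kan strain BW25113; Times: 20 h incubation with compound, 37 °C; Dosing: 10 µM final, single dose.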
PLAP act = PLAP enzyme activators, biochemical, luminescence, HTS; Alkaline phosphatase, placental type (Homo sapiens), P05187; activation fold at 20 µM; AID 696, 2007; purified PLAP enzyme, luminescent substrate read-out; hits give high values; 96,000 tested, 1.2% active; in the data active = activation fold above about 2
Target sequence (P05187 whole entry, looked up): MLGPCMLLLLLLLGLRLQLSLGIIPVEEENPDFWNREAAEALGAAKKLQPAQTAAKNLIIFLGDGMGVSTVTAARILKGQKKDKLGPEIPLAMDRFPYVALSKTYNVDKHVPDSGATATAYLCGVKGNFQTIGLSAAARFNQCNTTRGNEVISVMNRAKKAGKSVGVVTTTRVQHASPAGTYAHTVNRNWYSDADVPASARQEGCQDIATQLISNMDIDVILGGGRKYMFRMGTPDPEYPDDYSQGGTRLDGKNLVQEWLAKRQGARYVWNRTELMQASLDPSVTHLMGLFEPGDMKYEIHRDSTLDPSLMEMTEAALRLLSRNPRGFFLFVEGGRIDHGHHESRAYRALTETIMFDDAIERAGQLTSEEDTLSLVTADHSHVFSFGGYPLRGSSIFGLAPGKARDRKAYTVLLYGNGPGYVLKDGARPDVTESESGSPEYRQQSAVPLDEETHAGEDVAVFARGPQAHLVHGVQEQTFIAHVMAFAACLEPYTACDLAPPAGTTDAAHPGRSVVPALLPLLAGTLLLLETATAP
E coli WT exp = growth inhibitors of wild-type E. coli, primary screen, strain BW25113, expanded library, OD600; 98,000 tested, 0.15% active; AID 710, 2007; growth inhibition, % at 100 µM; OD600 absorbance;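 active = growth inhibition above about 50% at one test dose, limit read from the data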;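 also: growth measured after 20 h incubation at 37 °C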
PostGolgi ctrl = growth inhibition of yeast control strain, primary screen, counter-screen for post-Golgi transport modulator project | efflux-deficient yeast background strain, growth absorbance A615, 16 h | inhibition, % at 10 µM | 98,000 tested, 5% active | AID 738, 2007
PostGolgi yeast = phenotypic screen on post-Golgi transport, primary screen; 98,000 tested, 0.9% active; post-Golgi transport phenotypic cell assay; AID 739, 2007; inhibition, % at 10 µM;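 also: yeast cells grown in 1536-well plates; yeast grown about 18 h at 30C before absorbance read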
* hit, by the source's call; nt = not tested or not shown. Rule as the data show it, unless noted: active = inhibition above about 30%; inactive = the rest.

SMILES	tolC growth inh	PLAP act	E coli WT exp	PostGolgi ctrl	PostGolgi yeast
CCCCCSc1cc(OC)c(CCNC)cc1OC	nt	1.1	3	11	-2
CC(=NCc1cccnc1)c1c(O)n(-c2ccccc2)c(=O)[nH]c1=O	nt	1	3	-4	8
COc1ccc(-n2c(O)c(C(C)=NCCCn3ccnc3)c(=O)[nH]c2=O)cc1	nt	1	-7	5	-8
Cc1cccn2c(=O)c3c(nc12)N1CCC(Cc2ccccc2)CC1C1(C3)C(=O)N(C)C(=O)N(C)C1=O (stereo unspecified)	67*	1.4	-2	23	-4
O=C(CNC(=O)OCc1ccccc1)Nc1ccc(Br)cc1C(=O)c1ccccc1	nt	1	-8	37*	-3
FC(F)(F)c1ccc2c(c1)nnn2C1CCN(Cc2nnnn2Cc2ccccc2)CC1	63*	0.9	-26	14	4
Cc1ccccc1C1=NCC(=O)N(CC(=O)NCc2ccco2)c2sc3c(c21)CCCC3	61*	1.5	-1	10	5
CC(C)(C)C(O)C(Oc1ccc(Cl)cc1)n1cncn1 (stereo unspecified)	6	1.1	0	98*	104*
N=c1sc2c(n1Cc1ccccc1)CCCC2	-3	1	5	-1	8
O=P(Nc1c(Cl)cccc1Cl)(c1ccccc1)c1nc2c(s1)CCCC2 (stereo unspecified)	nt	1.1	5	14	-5
N=c1c2c(n(Cc3ccc(Cl)cc3Cl)c3c1CCC3)CCCC2	100*	1	21	19	19
CCn1c(O)c(C=Nc2ccc(N3CCOCC3)c(Br)c2)c(=O)n(CC)c1=S	nt	1.2	-5	37*	1
NCC1(CC(=O)O)CCCCC1	4	nt	nt	nt	nt
CC(C)(C)c1nc(N2CCN(C(=O)c3ccco3)CC2)c2nnn(Cc3ccccc3Cl)c2n1	43	1.6	-16	4	-3
O=c1c2ccccc2nc(-c2ccc(-c3ccccc3)cc2)n1-c1ccncc1	nt	1	-6	86*	100*
CCCCCCCSc1cc(OC)c(CCNC)cc1OC	nt	1.5	76*	49*	0
CCCCC1(CCCC)C(=O)NC(=Nc2cccc(C)c2)NC1=O	nt	1.1	5	7	47*
CCOC(=O)c1cc(C)n(CCc2cnc[nH]2)c1C	-1	2.4*	14	-2	3
C=C1N2CCC(CC2)C1(O)c1ccccc1C (stereo unspecified)	-11	0.9	11	11	0
CCC(C)N1C(=O)NC(=O)C2(Cc3c(ccc4ccccc34)N(C)C2)C1=O (stereo unspecified)	50	1.1	3	33*	3
CCC(C)N1CCN(C(=O)Cc2ccccc2)CC1 (stereo unspecified)	nt	0.9	-2	3	-2
Cc1ccc(NC(=O)CN2C(=O)CN=C(c3ccccc3)c3cc(Cl)ccc32)cc1	nt	1.4	-9	46*	0
O=C(Nc1ccc(Cl)cc1)Nc1nccs1	nt	1.1	13	11	3
Clc1ccc(COC(Cn2ccnc2)c2ccc(Cl)cc2Cl)c(Cl)c1 (stereo unspecified)	100*	nt	nt	nt	nt
Cc1ccc(Cn2nnnc2CN2CCC(n3nnc4cc(C(F)(F)F)ccc43)CC2)cc1	60	1.4	-2	62*	12
SMILES	tolC growth inh	PLAP act	E coli WT exp	PostGolgi ctrl	PostGolgi yeast
CN(C)c1ccc(NC(=O)CN2C(=O)CN=C(c3ccccc3)c3cc(Cl)ccc32)cc1	nt	1.5	-8	9	11
CC(C)Cc1[nH]c(=O)c(C#N)c2c1CCC2	13	1.1	1	-4	35*
CC(C)CC(=O)NC(Oc1ccc(Cl)cc1)C(Cl)(Cl)Cl (stereo unspecified)	nt	1.1	4	14	17
COc1cc2[nH]c(=O)n(-c3cccc(Cl)c3)c(=O)c2cc1OC	12	0.8	-6	17	-11
CN1CCN(c2ccc(C(N)=O)cc2N)CC1	19	1	-4	9	0
COc1cc2[nH]c(=O)n(-c3ccccc3)c(=O)c2cc1OC	-15	0.8	-10	1	31*
CC1=CC(=C2C(=O)NC(=S)NC2=O)C=C(C(F)(F)F)N1C	nt	0.7	-4	11	40*
CCN1/C(=C\C=C\C2=[N+](CC)c3ccccc3C2(C)C)C(C)(C)c2ccccc21	nt	0.4	55*	96*	99*
O=P(Nc1ccccc1Cl)(c1ccccc1)c1nc2c(s1)CCCC2 (stereo unspecified)	nt	1.1	10	33*	8

High-throughput results deposited in PubChem by several laboratories.
